According to ChEMBL document CHEMBL4825680, “Structure-based discovery of potent and selective small-molecule inhibitors targeting signal transducer and activator of transcription 3 (STAT3)” (Eur J Med Chem, 2021):
Active and inactive are the calls of the source. The calls are words filed in the database; no cut-off is given here.

Columns and labels:
[1] = Metabolic stability in human liver microsomes assessed as half life at 0.1 uM preincubated for 10 mins followed by NADPH addition and measured upto 60 mins by LC-MS/MS analysis; assay type: ADME, Microsome; conditions: time <=70 min
Method in brief: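 Microsomes at 0.33 mg/mL in 0.1 M Tris pH 7.4 with 5 mM MgCl2; compound final 0.1 μM (0.01% DMSO, 0.005% BSA). Preincubated 10 min at 37 °C, then started with 1 mM NADPH. Sampled at 0, 7, 17, 30 and 60 min and quenched with cold methanol. Centrifuged, then analysed by LC-MS/MS.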

HCC70 [2] = test: Effect on total STAT3 level in human HCC70 cells at 0.3 to 3 uM measured after 3 hrs by Western blot analysis; assay type: functional, cell-based; conditions: dose 0.3-3 µM
Method in brief: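 Breast cancer cells were treated with vehicle (0.1% DMSO) or compound, then lysed in RIPA with PMSF and phosphatase inhibitors. 20–50 μg protein was run on 8 or 12% SDS-PAGE, blotted to PVDF, blocked in 5% BSA, probed with primary antibodies overnight at 4 °C, then HRP secondaries, with ECL detection.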

[3] = molecular target: T1, Signal transducer and activator of transcription 1-alpha/beta (Homo sapiens) (UniProt P42224); test: Inhibition of STAT1 phosphorylation at Y701 residue in human HCC70 cells at 0.3 to 3 uM after 3 hrs by Western blotting analysis; assay type: cell-based; conditions: dose 0.3-3 µM
T1 sequence (whole entry): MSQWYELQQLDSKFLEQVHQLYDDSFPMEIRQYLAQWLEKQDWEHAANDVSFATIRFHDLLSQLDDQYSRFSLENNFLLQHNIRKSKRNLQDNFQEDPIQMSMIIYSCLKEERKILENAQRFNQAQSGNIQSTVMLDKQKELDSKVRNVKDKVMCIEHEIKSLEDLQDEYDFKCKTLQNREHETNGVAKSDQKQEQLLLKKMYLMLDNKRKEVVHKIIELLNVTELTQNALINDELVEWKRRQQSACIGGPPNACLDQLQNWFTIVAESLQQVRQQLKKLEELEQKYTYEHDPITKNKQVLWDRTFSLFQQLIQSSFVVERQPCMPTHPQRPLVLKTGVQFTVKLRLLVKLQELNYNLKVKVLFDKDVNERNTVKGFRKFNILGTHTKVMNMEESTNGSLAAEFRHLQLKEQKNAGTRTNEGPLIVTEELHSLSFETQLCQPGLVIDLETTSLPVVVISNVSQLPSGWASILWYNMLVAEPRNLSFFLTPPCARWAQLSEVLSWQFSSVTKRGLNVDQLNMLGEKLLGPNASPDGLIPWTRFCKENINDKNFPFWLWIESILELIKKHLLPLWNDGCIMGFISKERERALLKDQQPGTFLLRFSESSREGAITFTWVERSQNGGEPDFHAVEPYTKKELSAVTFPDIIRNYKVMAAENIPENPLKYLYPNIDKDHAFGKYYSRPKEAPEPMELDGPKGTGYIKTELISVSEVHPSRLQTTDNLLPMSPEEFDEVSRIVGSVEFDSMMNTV

HCC70 [4] = test: Antiproliferative activity against human HCC70 cells assessed as reduction in cell viability after 72 hrs by CCK8 assay; assay type: functional, cell-based; conditions: HCC70, 72 h
Method in brief: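 Cells seeded at 1000–8000 per well were grown overnight, then exposed to 0.1–100 μM compound or 0.1% DMSO vehicle for 72 h. CCK-8 was added for 0.5–4 h at 37 °C and absorbance read at 480 nm. Viability = (OD compound − blank)/(OD vehicle − blank) × 100, with medium as blank. IC50 fitted from three independent experiments.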

MDA-MB-231 [5] = test: Induction of apoptosis in human MDA-MB-231 cells assessed as early apoptotic cells at 1 uM after 48 hrs by Annexin-V-FITC/propidium iodide staining based flow cytometric analysis (reference value: 2.98%); assay type: functional
MDA-MB-231 [6] = test: Induction of apoptosis in human MDA-MB-231 cells assessed as early apoptotic cells at 3 uM after 48 hrs by Annexin-V-FITC/propidium iodide staining based flow cytometric analysis (reference value: 2.98%); assay type: functional
MDA-MB-468 = test: Induction of apoptosis in human MDA-MB-468 cells assessed as viable cells at 3 uM after 48 hrs by Annexin-V-FITC/propidium iodide staining based flow cytometric analysis (reference value: 95.5%); assay type: functional; conditions: read-out: Activity
MDA231-LM2-4175 [7] = test: Inhibition of cell migration in human MDA231-LM2-4175 cells incubated for 12 to 96 hrs by wound healing assay; assay type: functional, cell-based; conditions: dose 0.3-3 µM, time 12-96 hrs
Method in brief: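 Cells grown to 100% confluence, then scratched with a pipette tip. Treated with 0–3 μM until vehicle-treated cells had migrated into the scratch. Images taken by microscope after about 12–96 h. Triplicate experiments.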

[8] = AUC(0 to last) in Sprague-Dawley rat at 10 mg/kg, po measured up to 24 hrs by LC-MS/MS analysis; assay type: ADME, organism-based; set-up: route oral, dose 10 mg/kg, time <=24; conditions: in vivo
Method in brief: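 Male SD rats given a single oral dose of 10 mg/kg in DMSO/0.5% HPMC (5/95, v/v). Blood was drawn at 0.25, 0.5, 1, 2, 4, 8 and 24 h, and plasma was analysed by LC-MS/MS on a BEH phenyl column with a formic acid water/acetonitrile mobile phase.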

MDA231-LM2-4175 [9] = test: Antitumor activity against iv dosed human MDA231-LM2-4175 cells xenografted in mouse assessed as tumor growth inhibition administered once daily for 20 days; assay type: functional, organism-based; conditions: dose 5-15 mg/kg, time 20.0 day
MDA231-LM2-4175 [10] = test: Antitumor activity against human MDA231-LM2-4175 cells xenografted in mouse assessed as reduction in Mcl expression at 5 to 15 mg/kg, iv administered once daily for 20 days by Western blotting analysis; assay type: functional, organism-based; conditions: dose 5-15 mg/kg, time 20.0 day
[11] = Toxicity in mouse xenografted with human MDA-MB-231-4175 cells assessed as morphological change in heart at 5 to 15 mg/kg, […] once daily for 20 days by HE staining based assay; assay type: organism-based; conditions: in vivo, iv, 480 h, dose 5-15 mg/kg, time 20 day
Method in brief: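 Female NOD-SCID mice aged 4–5 weeks, given 2×10^6–3×10^6 MDA-MB-231-4175 cells subcutaneously in the flank. At about 100 mm³ tumour volume, randomised n=6/group: vehicle (PBS with 15% Cremophor EL), 5 or 15 mg/kg intraperitoneally daily. Killed at day 20; heart, liver, spleen, lung and kidney collected for morphological examination.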

Breast cancer cell line = test: Antitumor activity against patient-derived breast cancer cells xenografted in NOD/SCID mouse assessed as reduction in Mcl-1 expression at 5 to 15 mg/kg, iv administered once daily for 20 days by Western blotting analysis; assay type: functional, organism-based; conditions: Homo sapiens, dose 5-15 mg/kg, time 20.0 day

Question: What does the source list for `O=C(Cc1c(-c2ccccc2)nc2ccccn12)Nc1ccc2c(c1)S(=O)(=O)C=C2`?
Answer: half-life at 0.1 µM [1]: 24.2 min; Activity (HCC70 [2]): inactive; inhibition [3]: inactive; IC50 (HCC70 [4]): 1100 nM; Activity (MDA-MB-231 [5]): 7.38%; Activity (MDA-MB-231 [6]): 12.5%; viability at 3 µM (MDA-MB-468): 38.6%; inhibition (MDA231-LM2-4175 [7]): Dose-Dependent Effect; AUC(0-t) at 24 h [8]: 54.6 ng·h/mL; Activity (MDA231-LM2-4175 [9]): Dose-Dependent Effect; Activity (MDA231-LM2-4175 [10]): Active; Activity [11]: Non-Toxic; Activity (Breast cancer cell line): Active
